Results from ChEMBL document CHEMBL1157246, “Cytotoxic isomalabaricane triterpenes from the marine sponge Rhabdastrella globostellata” (2006).
Activity calls are given as the source filed them. No cut-off for these calls is given here.

Columns and labels:
Saccharomyces cerevisiae [1] = test: Antifungal activity against Saccharomyces cerevisiae after 24 hrs by agar diffusion assay; format: functional, organism-based
How it was run: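 S. cerevisiae was inoculated on YPD agar, and MeOH-dissolved compounds were applied on 5 mm disks. Inhibition zones were recorded after 24 h at 27 °C, with nystatin 5 µg as positive control.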

L5178Y [2] = test: Cytotoxicity against mouse L5178Y cells at 10 ug/mL after 72 hrs by MTT assay; format: functional
How it was run: (§1)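 Exponentially growing cells (3750 per well) were exposed to samples from EtOH 96% stocks for 72 h at 37 °C in 5% CO2. MTT (20 µL of 5 mg/mL in PBS, pH 7.4) was added for 3 h 45 min, then formazan was released with DMSO and read at 520 nm. Survival % was taken relative to untreated cells, with media containing 0.1% EGMME/DMSO as controls. Assays were run in triplicate and repeated three times.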

L5178Y [3] = test: Cytotoxicity against mouse L5178Y cells at 3 ug/mL after 72 hrs by MTT assay; format: functional; how it was run: as §1
L5178Y [4] = test: Cytotoxicity against mouse L5178Y cells after 72 hrs by MTT assay; format: functional; how it was run: as §1
HeLa [5] = test: Cytotoxicity against human HeLa cells at 10 ug/mL after 72 hrs by MTT assay; format: functional; how it was run: as §1
HeLa [6] = test: Cytotoxicity against human HeLa cells at 3 ug/mL after 72 hrs by MTT assay; format: functional; how it was run: as §1
HeLa [7] = test: Cytotoxicity against human HeLa cells at 30 ug/mL after 72 hrs by MTT assay; format: functional, cell-based; how it was run: as §1
PC-12 [8] = test: Cytotoxicity against rat PC12 cells at 10 ug/mL after 72 hrs by MTT assay; format: functional; settings: PC-12, 72 h; how it was run: as §1
PC-12 [9] = test: Cytotoxicity against rat PC12 cells at 3 ug/mL after 72 hrs by MTT assay; format: functional; settings: PC-12, 72 h; how it was run: as §1
PC-12 [10] = test: Cytotoxicity against rat PC12 cells at 30 ug/mL after 72 hrs by MTT assay; format: functional, cell-based; how it was run: as §1
Escherichia coli [11] = test: Antibacterial activity against Escherichia coli DSM10290 at 10 ug after 24 hrs by agar diffusion assay; format: functional; settings: read-out: IZ
How it was run: (§2)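 Disks (5 mm) impregnated with compound dissolved in MeOH were laid on LB agar plates seeded with B. subtilis DSM2109 or E. coli DSM10290. Inhibition zones were read after 24 h at 37 °C. Streptomycin and gentamycin, 5 µg each, served as positive controls.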

HeLa [12] = test: Cytotoxicity against human HeLa cells after 72 hrs by MTT assay; format: functional; how it was run: as §1
PC-12 [13] = test: Cytotoxicity against rat PC12 cells after 72 hrs by MTT assay; format: functional; how it was run: as §1
Escherichia coli [14] = test: Antibacterial activity against Escherichia coli DSM10290 at 5 ug after 24 hrs by agar diffusion assay; format: functional; settings: read-out: IZ; how it was run: as §2
Bacillus subtilis [15] = test: Antibacterial activity against Bacillus subtilis DSM2109 at 5 ug after 24 hrs by agar diffusion assay; format: functional; settings: read-out: IZ; how it was run: as §2
Bacillus subtilis [16] = test: Antibacterial activity against Bacillus subtilis DSM2109 at 10 ug after 24 hrs by agar diffusion assay; format: functional; settings: read-out: IZ; how it was run: as §2
Saccharomyces cerevisiae [17] = test: Antifungal activity against Saccharomyces cerevisiae at 5 ug after 24 hrs by agar diffusion assay; format: functional, organism-based
How it was run: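 Paper disks (5 mm diameter) loaded with test material dissolved in MeOH were placed on YPD agar plates inoculated with S. cerevisiae. After 24 h of incubation at 27 °C, the zone of inhibition (mm) was recorded.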

Compound	Activity (Saccharomyces cerevisiae [1])	inhibition at 10 µg/mL (L5178Y [2]) [%]	inhibition at 3 µg/mL (L5178Y [3]) [%]	ED50 (L5178Y [4]) [nmol]	inhibition at 10 µg/mL (HeLa [5]) [%]	inhibition at 3 µg/mL (HeLa [6]) [%]	Activity (HeLa [7])	inhibition at 10 µg/mL (PC-12 [8]) [%]	inhibition at 3 µg/mL (PC-12 [9]) [%]	Activity (PC-12 [10])	zone of inhibition at 10 µg/disc (Escherichia coli [11]) [mm]	ED50 (HeLa [12]) [nmol]	ED50 (PC-12 [13]) [nmol]	zone of inhibition at 5 µg/disc (Escherichia coli [14]) [mm]	zone of inhibition at 5 µg/disc (Bacillus subtilis [15]) [mm]	zone of inhibition at 10 µg/disc (Bacillus subtilis [16]) [mm]	inhibition zone (IZ) (Saccharomyces cerevisiae [17]) [mm]
CCOC(/C=C/C(C)=C/C=C/C(C)=C1/C(=O)C[C@H]2[C@@]3(C)CC[C@@H](OC(C)=O)[C@](C)(C(=O)O)[C@@H]3CC[C@]12C)C(C)(C)O (some centres not stated) [GLOBOSTELLATIC ACID J, K]	inactive	100	24	8.28	0	0	inactive	0	0	inactive	–	–	–	–	–	–	–
COC(/C=C/C(C)=C/C=C/C(C)=C1/C(=O)C[C@H]2[C@@]3(C)CC[C@@H](O)[C@](C)(C(=O)O)[C@@H]3CC[C@]12C)C(C)(C)O (some centres not stated) [GLOBOSTELLATIC ACID D, G]	inactive	100	100	0.39	25	4	–	42	18	–	10	46.69	30.33	–	–	–	–
CN[C@@H]1[C@H](O[C@H]2[C@H](O[C@H]3[C@H](O)[C@@H](O)[C@H](N=C(N)N)[C@@H](O)[C@@H]3N=C(N)N)O[C@@H](C)[C@]2(O)C=O)O[C@@H](CO)[C@H](O)[C@H]1O [STREPTOMYCIN]	–	–	–	–	–	–	–	–	–	–	–	–	–	13	20	–	–
CC(C)=CCC(O[C@H]1OC[C@@H](O)[C@@H](O)[C@H]1O)/C(C)=C/C=C/C(C)=C1\C(=O)C[C@H]2[C@@]3(C)CC[C@@H](O)C(C)(C)[C@@H]3CC[C@]12C (some centres not stated)	inactive	100	100	2.4	100	26	–	54	33	–	12	8.14	27.63	–	–	–	–
CC(=O)O[C@@H]1CC[C@@]2(C)[C@@H](CC[C@]3(C)/C(=C(\C)C(=O)/C=C/C(C)=C/C=C/C(C)(C)O)C(=O)C[C@@H]23)[C@@]1(C)C(=O)O [GLOBOSTELLATIC ACIDS A]	inactive	100	100	–	0	0	inactive	0	0	inactive	–	–	–	–	–	–	–
C/C(C(=O)/C=C/C(C)=C/C=C/C(C)(C)O)=C1/C(=O)C[C@H]2[C@@]3(C)CC[C@H](O)C(C)(C)[C@@H]3CC[C@]12C [GLOBOSTELLETIN]	inactive	94	66	5.34	0	0	–	0	0	inactive	–	>60	–	–	12	13	–
CC(=O)O[C@@H]1CC[C@@]2(C)[C@@H](CC[C@]3(C)/C(=C(C)/C=C/C=C(\C)C(CC=C(C)C)O[C@@H]4OC[C@H](O)[C@H](O)[C@@H]4O)C(=O)C[C@@H]23)C1(C)C (some centres not stated)	inactive	100	100	0.22	56	0	–	38	0	–	–	22.76	21.54	–	–	–	–
NYSTATIN	–	–	–	–	–	–	–	–	–	–	–	–	–	–	–	–	12
CCOC(/C=C/C(C)=C/C=C/C(C)=C1/C(=O)C[C@H]2[C@@]3(C)CC[C@@H](O)[C@](C)(C(=O)O)[C@@H]3CC[C@]12C)C(C)(C)O (some centres not stated) [GLOBOSTELLATIC ACID H, I]	inactive	100	100	0.31	23	8	–	41	16	–	10	46.05	28.07	–	–	–	–
C/C(C(=O)/C=C/C(C)=C/C=C/C(C)(C)O)=C1/C(=O)C[C@H]2[C@@]3(C)CC[C@@H](O)[C@](C)(C(=O)O)[C@@H]3CC[C@]12C [GLOBOSTELLATIC ACID F]	inactive	100	42	10.36	0	0	inactive	0	0	inactive	–	–	–	–	–	–	–
CC(/C=C/C(O)C(C)(C)O)=C\C=C\C(C)=C1\C(=O)C[C@H]2[C@@]3(C)CC[C@@H](O)[C@](C)(C(=O)O)[C@@H]3CC[C@]12C (some centres not stated) [GLOBOSTELLATIC ACID L, M]	inactive	100	100	0.92	42	0	–	30	0	–	–	27.87	27.52	–	–	–	–
